From ChEMBL document CHEMBL4376814, “Novel cyclin-dependent kinase 9 (CDK9) inhibitor with suppression of cancer stemness activity against non-small-cell lung cancer” (Eur J Med Chem, 2019) come the findings set out here.

Active and inactive are the calls of the source. The calls are words filed in the database; no cut-off is given here.

The subject of test [1] is NCI-H1299. The experiment in a line: Induction of apoptosis in human H1299 cells assessed as viable cells at 0.5 uM after 48 hrs by AnnexinV-FITC/PI staining-based flow cytometric analysis (reference value: 97.1%). Format: functional. Particulars: NCI-H1299, 48 h, read-out: Activity.
The test system of test [2] is NCI-H1299. The experiment in a line: Antitumour activity against human H1299 cells xenografted in Balb/c mouse assessed as inhibition of Rb phosphorylation at Ser 780 residue at 20 to 80 mg/kg, po administered for 3 weeks by […] based light microscopic analysis. The class given is functional, organism-based. An outline of the steps: (§1)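 Tumours came from the H1299 oral-dosing xenograft run for 3 weeks. Formalin-fixed, paraffin-embedded 5-µm sections were deparaffinized and rehydrated. Primary antibodies (CDK9, cyclin T1, p-Rb Ser780, RNAPII CTD Ser5, Oct4) used at 1:100 overnight at 4 °C. Biotinylated secondary for 1 h at room temperature, then ABC-peroxidase/DAB, hematoxylin counterstain and light microscopy.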

Test [3] relates to NCI-H1299. The experiment in a line: Antitumour activity against human H1299 cells xenografted in Balb/c mouse assessed as reduction in Oct4 level at 20 to 80 mg/kg, po administered for 3 weeks by […] based light microscopic analysis. The class given is functional, organism-based. In outline:
as §1

In test [4] the test system is Tyrosine-protein kinase ABL1 (Homo sapiens), P00519 [T315I]. The test is described as follows: Inhibition of recombinant human ABL T315I mutant (27 to end residues) at 1 uM using EAIYAAPFAKKK as substrate measured after 40 mins in presence of [gamma33P]ATP by scintillation counting method relative to control.
The target in test [5] is NUAK family SNF1-like kinase 1 (Homo sapiens) (UniProt O60285). The test is described as follows: Inhibition of recombinant human ARK5 (2 to end residues) at 1 uM using KKKVSRSGLYRSPSMPENLNRPR as substrate measured after 40 mins in presence of [gamma33P]ATP by scintillation counting method relative to control.
Sequence of NUAK family SNF1-like kinase 1 (Homo sapiens) (O60285 whole entry, the tested form may be a part): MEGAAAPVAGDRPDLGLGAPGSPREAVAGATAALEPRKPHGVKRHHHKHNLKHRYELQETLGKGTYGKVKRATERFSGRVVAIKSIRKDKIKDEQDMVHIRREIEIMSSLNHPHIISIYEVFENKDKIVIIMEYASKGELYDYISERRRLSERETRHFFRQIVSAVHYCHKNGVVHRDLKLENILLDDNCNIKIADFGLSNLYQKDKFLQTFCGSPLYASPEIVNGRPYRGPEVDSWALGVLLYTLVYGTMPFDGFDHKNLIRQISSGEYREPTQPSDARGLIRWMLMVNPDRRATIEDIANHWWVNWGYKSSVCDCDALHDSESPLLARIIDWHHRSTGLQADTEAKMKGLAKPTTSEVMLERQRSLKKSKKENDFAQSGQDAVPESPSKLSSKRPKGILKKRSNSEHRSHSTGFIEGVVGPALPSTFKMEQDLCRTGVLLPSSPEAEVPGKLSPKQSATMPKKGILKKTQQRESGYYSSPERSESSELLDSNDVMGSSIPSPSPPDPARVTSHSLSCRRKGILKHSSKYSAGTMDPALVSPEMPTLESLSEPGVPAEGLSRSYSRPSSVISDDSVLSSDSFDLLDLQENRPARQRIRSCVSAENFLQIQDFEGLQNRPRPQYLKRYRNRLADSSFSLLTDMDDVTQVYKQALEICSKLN
The target in test [6] is Bone morphogenetic protein receptor type-2 (Homo sapiens) (UniProt Q13873). The test is described as follows: Inhibition of recombinant human BMPR2 (172 to 734 residues) at 1 uM using myelin basic protein as substrate measured after 120 mins in presence of [gamma33P]ATP by scintillation counting method relative to control.
Test [7] concerns the target Serine/threonine-protein kinase MRCK beta (Homo sapiens) (UniProt Q9Y5S2). The experiment in a line: Inhibition of recombinant human MRCKbeta (1 to 473 residues) at 1 uM using KKRNRTLTV as substrate measured after 40 mins in presence of [gamma33P]ATP by scintillation counting method relative to control.
Test [8] addresses Cyclin-dependent kinase 13/Cyclin-K (Homo sapiens) (UniProt Q14004+O75909). The experiment in a line: Inhibition of human full length recombinant CDK13/cyclinK at 1 uM using RSRSRSRSRSRSRSR as substrate incubated for 120 mins in presence of [gamma-33P]ATP at by radiometric assay relative to control. Format: protein-complex assay.
For test [9], the system named is Serine/threonine-protein kinase Chk2 (Homo sapiens), O96017 [I157T]. The experiment in a line: Inhibition of recombinant human CHK2 I157T mutant (5 to end residues) at 1 uM using KKKVSRSGLYRSPSMPENLNRPR as substrate measured after 40 mins in presence of [gamma33P]ATP by scintillation counting method relative to control. In outline:
(§2)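 Single-point inhibition at 1 µM was measured in the Eurofins KinaseProfiler panel. Values are the mean of two independent experiments.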

In test [10] the test system is Casein kinase I isoform gamma-3 (Homo sapiens), Q9Y6M4 [UNDEFINED MUTATION]. The experiment in a line: Inhibition of recombinant human CK1gamma3 K91E/R174G/E302D mutant (1 to 330 residues) at 1 uM using KRRRALS(p)VASLPGL as substrate measured after 40 mins in presence of [gamma33P]ATP by scintillation counting method relative to control. In outline:
as §2

Test [11] concerns Platelet-derived growth factor receptor alpha (Homo sapiens), P16234 [V561D]. The test is described as follows: Inhibition of recombinant human PDGFRalpha (550 to end residues) V561D mutant at 1 uM using GGMEDIYFEFMGGKKK as substrate measured after 40 mins in presence of [gamma33P]ATP by scintillation counting method relative to control.
In test [12] the target is Ephrin type-A receptor 1 (Homo sapiens) (UniProt P21709). The test is described as follows: Inhibition of recombinant human EphA1 (568 to end residues) at 1 uM using KKKSPGEYVNIEF as substrate measured after 40 mins in presence of [gamma33P]ATP by scintillation counting method relative to control.
Sequence of Ephrin type-A receptor 1 (Homo sapiens) (P21709 whole entry): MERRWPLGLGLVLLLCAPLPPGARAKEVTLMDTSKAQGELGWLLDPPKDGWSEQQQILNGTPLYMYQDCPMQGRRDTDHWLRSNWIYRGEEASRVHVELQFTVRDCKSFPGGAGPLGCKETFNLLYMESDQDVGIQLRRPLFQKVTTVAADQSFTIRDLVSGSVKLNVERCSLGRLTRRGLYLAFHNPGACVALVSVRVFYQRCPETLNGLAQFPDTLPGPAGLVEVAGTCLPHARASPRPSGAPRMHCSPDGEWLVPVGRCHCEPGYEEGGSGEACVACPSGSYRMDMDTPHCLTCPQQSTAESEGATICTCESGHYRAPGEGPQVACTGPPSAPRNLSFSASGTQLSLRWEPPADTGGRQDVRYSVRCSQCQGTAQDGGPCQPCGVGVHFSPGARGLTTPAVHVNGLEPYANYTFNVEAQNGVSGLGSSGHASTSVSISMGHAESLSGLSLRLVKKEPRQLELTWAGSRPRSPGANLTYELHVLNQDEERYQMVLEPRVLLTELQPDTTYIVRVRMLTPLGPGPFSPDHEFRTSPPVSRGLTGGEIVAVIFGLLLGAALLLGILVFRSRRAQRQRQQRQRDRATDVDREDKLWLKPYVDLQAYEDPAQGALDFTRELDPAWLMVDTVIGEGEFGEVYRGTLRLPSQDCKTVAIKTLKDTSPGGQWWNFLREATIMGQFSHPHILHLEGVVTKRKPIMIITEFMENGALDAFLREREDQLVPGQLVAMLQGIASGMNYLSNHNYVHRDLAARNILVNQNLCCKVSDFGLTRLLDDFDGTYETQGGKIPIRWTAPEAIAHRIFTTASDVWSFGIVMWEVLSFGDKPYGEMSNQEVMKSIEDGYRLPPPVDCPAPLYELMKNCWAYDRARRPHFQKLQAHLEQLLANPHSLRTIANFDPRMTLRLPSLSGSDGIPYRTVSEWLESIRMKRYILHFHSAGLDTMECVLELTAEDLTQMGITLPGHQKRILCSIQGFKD
Test [13] addresses Serine/threonine-protein kinase PLK1 (Homo sapiens) (UniProt P53350). The test is described as follows: Inhibition of full length human PLK1 at 1 uM using casein as substrate measured after 40 mins in presence of [gamma33P]ATP by scintillation counting method.
For test [14], the target named is Proto-oncogene tyrosine-protein kinase receptor Ret (Homo sapiens) (UniProt P07949). The test is described as follows: Inhibition of human Ret (658 to end residues) at 1 uM using KKKSPGEYVNIEFG as substrate measured after 40 mins in presence of [gamma33P]ATP by scintillation counting method relative to control. In outline: (§3)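 Percent inhibition of kinase activity at a single compound concentration, measured by the outsourced Eurofins KinaseProfiler panel. Values are the mean of two independent experiments.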

Test [15] has as its target Fibroblast growth factor receptor 4 (Homo sapiens) (UniProt P22455). The experiment in a line: Inhibition of recombinant human FGFR4 (442 to 755 residues) at 1 uM using poly(Glu, Tyr) 4:1 as substrate measured after 40 mins in presence of [gamma33P]ATP by scintillation counting method relative to control.
The test system of test [16] is Receptor-type tyrosine-protein kinase FLT3 (Homo sapiens), P36888 [D835Y]. The test is described as follows: Inhibition of recombinant human Flt3 (564 to end residues) D835Y mutant at 1 uM using EAIYAAPFAKKK as substrate measured after 40 mins in presence of [gamma33P]ATP by scintillation counting method relative to control.
Test [17] has as its target Homeodomain-interacting protein kinase 1 (Homo sapiens) (UniProt Q86Z02). The experiment in a line: Inhibition of recombinant human activated HIPK1 (158 to 555 residues) at 1 uM using myelin basic protein as substrate measured after 40 mins in presence of [gamma33P]ATP by scintillation counting method relative to control.
The target of test [18] is Non-receptor tyrosine-protein kinase TYK2 (Homo sapiens) (UniProt P29597). The test is described as follows: Inhibition of human TYK2 (875 to end residues) at 1 uM using GGMEDIYFEFMGGKKK as substrate measured after 40 mins in presence of [gamma33P]ATP by scintillation counting method relative to control. In outline:
as §3

In test [19] the target is Serine/threonine-protein kinase ULK1 (Homo sapiens) (UniProt O75385). The experiment in a line: Inhibition of human ULK1 (1 to 314 residues) at 1 uM using casein as substrate measured after 40 mins in presence of [gamma33P]ATP by scintillation counting method relative to control.
The target in test [20] is LIM domain kinase 2 (Homo sapiens) (UniProt P53671). The test is described as follows: Inhibition of recombinant human LIMK2 at 1 uM by radiometric method relative to control.
In test [21] the target is Serine/threonine-protein kinase WNK2 (Homo sapiens) (UniProt Q9Y3S1). The test is described as follows: Inhibition of recombinant human WNK2 (166 to 489 residues) at 1 uM using MBP as substrate measured after 40 mins in presence of [gamma33P]ATP by scintillation counting method relative to control.

Sequence of Serine/threonine-protein kinase MRCK beta (Homo sapiens) (Q9Y5S2 whole entry, the tested form may be a part): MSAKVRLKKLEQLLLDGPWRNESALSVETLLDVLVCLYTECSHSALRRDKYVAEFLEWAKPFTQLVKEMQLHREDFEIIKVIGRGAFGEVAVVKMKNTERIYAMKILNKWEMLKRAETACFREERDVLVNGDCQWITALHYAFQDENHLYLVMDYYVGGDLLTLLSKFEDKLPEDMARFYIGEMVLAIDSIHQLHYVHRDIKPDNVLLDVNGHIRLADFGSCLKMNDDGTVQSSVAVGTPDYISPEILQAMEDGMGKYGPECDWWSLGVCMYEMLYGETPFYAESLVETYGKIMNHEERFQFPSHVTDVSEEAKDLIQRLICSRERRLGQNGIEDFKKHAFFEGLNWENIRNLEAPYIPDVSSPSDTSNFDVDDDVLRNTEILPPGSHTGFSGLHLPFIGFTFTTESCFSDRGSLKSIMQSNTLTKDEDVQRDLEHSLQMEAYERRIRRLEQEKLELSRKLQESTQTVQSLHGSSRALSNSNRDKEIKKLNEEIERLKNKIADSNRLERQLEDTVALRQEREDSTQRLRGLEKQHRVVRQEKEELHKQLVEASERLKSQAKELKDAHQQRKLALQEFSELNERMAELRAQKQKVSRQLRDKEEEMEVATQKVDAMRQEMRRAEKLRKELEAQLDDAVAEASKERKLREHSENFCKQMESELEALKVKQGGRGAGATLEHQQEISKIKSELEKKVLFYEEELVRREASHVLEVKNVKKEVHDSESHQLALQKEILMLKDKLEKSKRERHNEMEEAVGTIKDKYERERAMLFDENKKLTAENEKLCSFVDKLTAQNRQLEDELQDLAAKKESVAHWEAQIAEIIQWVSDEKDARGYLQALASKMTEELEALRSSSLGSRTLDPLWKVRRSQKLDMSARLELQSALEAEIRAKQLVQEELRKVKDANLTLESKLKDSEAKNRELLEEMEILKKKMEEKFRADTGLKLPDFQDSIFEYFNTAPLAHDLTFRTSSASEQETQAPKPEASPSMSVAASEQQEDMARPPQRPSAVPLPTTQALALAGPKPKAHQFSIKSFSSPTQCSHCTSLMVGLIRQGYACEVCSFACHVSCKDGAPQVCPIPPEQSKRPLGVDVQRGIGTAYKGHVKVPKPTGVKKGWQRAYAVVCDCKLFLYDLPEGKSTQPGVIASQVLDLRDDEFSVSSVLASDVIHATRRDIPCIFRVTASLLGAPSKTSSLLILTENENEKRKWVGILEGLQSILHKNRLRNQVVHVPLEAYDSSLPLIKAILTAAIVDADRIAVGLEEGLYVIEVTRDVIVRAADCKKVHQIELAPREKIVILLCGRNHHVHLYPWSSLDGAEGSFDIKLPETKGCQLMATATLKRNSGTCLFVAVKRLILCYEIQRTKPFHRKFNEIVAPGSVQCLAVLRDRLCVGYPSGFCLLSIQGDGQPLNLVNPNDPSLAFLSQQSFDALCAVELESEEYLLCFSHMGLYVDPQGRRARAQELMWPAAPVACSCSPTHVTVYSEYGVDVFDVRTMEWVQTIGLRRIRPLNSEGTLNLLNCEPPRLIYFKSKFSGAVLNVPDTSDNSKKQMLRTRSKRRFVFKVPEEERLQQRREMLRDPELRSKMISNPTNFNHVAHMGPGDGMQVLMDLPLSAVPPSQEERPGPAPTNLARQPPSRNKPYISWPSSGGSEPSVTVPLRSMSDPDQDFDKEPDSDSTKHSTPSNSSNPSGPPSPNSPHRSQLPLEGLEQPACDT
Sequence of Fibroblast growth factor receptor 4 (Homo sapiens) (P22455 22-802 limits assumed): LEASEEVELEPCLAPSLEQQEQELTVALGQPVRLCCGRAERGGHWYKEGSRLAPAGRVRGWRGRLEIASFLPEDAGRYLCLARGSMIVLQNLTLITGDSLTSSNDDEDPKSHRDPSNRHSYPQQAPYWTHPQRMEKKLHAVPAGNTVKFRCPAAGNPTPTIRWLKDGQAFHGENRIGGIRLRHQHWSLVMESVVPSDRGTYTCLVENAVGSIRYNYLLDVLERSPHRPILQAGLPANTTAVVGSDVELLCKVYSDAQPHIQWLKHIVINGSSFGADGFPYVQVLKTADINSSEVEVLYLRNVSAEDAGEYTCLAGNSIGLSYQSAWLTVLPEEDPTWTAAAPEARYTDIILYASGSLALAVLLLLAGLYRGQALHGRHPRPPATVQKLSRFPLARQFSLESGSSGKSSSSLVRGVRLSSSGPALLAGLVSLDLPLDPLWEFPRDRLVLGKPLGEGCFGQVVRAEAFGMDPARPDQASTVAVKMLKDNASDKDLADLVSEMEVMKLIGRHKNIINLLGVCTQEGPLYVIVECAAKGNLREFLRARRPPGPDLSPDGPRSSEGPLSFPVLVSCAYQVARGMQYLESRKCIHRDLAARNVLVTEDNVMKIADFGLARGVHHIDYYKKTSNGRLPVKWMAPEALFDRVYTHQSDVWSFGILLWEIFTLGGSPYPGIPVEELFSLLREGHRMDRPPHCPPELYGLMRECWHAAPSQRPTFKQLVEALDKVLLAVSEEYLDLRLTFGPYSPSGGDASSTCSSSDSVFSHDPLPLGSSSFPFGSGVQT
Sequence of Casein kinase I isoform gamma-3 (Homo sapiens), Q9Y6M4 [UNDEFINED MUTATION] (Q9Y6M4 whole entry, looked up, stated change not applied, the tested form may be a part, canonical isoform): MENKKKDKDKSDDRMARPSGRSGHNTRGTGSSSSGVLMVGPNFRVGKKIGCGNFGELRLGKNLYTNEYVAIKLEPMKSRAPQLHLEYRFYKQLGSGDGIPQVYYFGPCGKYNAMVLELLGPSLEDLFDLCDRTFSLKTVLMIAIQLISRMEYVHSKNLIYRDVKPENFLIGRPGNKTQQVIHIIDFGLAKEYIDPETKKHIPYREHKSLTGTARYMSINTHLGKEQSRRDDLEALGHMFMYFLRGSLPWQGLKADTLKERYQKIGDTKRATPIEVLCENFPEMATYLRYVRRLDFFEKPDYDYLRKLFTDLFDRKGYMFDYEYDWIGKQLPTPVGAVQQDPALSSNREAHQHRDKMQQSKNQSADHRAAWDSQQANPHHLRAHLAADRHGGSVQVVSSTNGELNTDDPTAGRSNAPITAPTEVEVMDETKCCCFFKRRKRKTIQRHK

Consider `CN(C)C(=O)c1cc2cnc(Nc3ccc(NC(=O)CCCCCCCN=C=S)cc3)nc2n1C1CCCC1`, for which the viability at 0.5 µM in the test with NCI-H1299 [1] came to 94.5%. Besides, the result in the test on NCI-H1299 [2] and with NCI-H1299 [3] was Active. The inhibition in [4] was 38%; in [5] it was 79%; in test [6], 73%; in [7], 7%; in [8], 26%; in test [9], 43%. For the same compound, the inhibition in test [10] was 11%; in [11], 90%; in test [12] it was 44%; in test [13], -2%; in test [14], 55%; in test [15], -2%. Also, the inhibition in test [16] was 72%; in test [17], 9%; in [18] it was 4%; in test [19] it was -3%; in test [20], 13%; in test [21], 4%.
